Measured values as given in ChEMBL document CHEMBL1221223, “Identification of a chemical probe for NAADP by virtual screening” (Nat Chem Biol, 2009).
The source made the active and inactive calls. The rule behind the calls is not given here.

Assays:
[1] = tested on: Lytechinus pictus; assay: (§1) Antagonistic activity at NAADP receptor in sea urchin egg homogenate assessed as inhibition of NAADP-mediated Ca2+ release using Fluo-3 staining based fluorimetric assay relative to control; type: functional, tissue-based
[2] = as §1; type: functional, tissue-based, Lytechinus pictus
[3] = Displacement of [32P]NAADP from NAADP receptor in sea urchin egg homogenate preincubated 10 mins before [32P]NAADP addition; type: tissue-based, Lytechinus pictus
Procedure, shortened: (§2)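 Sea urchin egg homogenate in intracellular-like buffer. Compound in DMSO (final 1% v/v) pre-incubated 10 min at 25°C, then [32P]NAADP added to 0.3 nM. Incubated 30 min, then binding assessed by filtration; concentration range used for displacement curves.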

[4] = tested on: Lytechinus pictus; assay: Displacement of [32P]NAADP from NAADP receptor in sea urchin egg homogenate after 5 days; type: tissue-based
Procedure, shortened: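 Homogenate pre-incubated 10 min with compound (10 μM) or NAADP (10 nM), then [32P]NAADP added. Samples filtered at time points up to 5 days; dissociation read as recovery of [32P]NAADP binding (100% ≈ 1,500 cpm).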

[5] = tested on: Lytechinus pictus; assay: Noncompetitive inhibition of NAADP receptor in sea urchin egg homogenate assessed as inhibition of NAADP induced Ca2+ release using Fluo-3 staining based fluorimetric assay; type: tissue-based
[6] = tested on: Lytechinus pictus; assay: Inhibition of cyclic ADP-ribose-induced Ca2+ release in sea urchin Egg homogenate at 100 uM using Fluo-3 staining based fluorimetric assay relative to control; values are per cent of control
[7] = tested on: Lytechinus pictus; assay: Antagonistic activity at NAADP receptor in sea urchin egg homogenate assessed as inhibition of NAADP-mediated Ca2+ release at 100 uM using Fluo-3 staining based fluorimetric assay relative to control; values are per cent of control
[8] = tested on: Lytechinus pictus; assay: Antagonistic activity at NAADP receptor in intact sea urchin eggs assessed as Inhibition of NAADP mediated Ca2+ increase at 100 uM using Oregon Green 488-BAPTA Dextran staining based by laser scanning confocal microscopy; type: functional
Procedure, shortened: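 Intact Lytechinus pictus eggs on polylysine-coated coverslips in artificial seawater containing compound. Eggs microinjected with Oregon Green 488 BAPTA Dextran (10 μM). NAADP (100 μM in pipette) pressure-microinjected to 1% egg volume, delivering ~1 μM. Imaged by laser-scanning confocal microscopy, 488 nm excitation, emission 530±15 nm band-pass or 510 nm long-pass.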

[9] = species on record: Mus musculus; assay: Antagonistic activity at NAADP receptor in CD1 mouse pancreatic beta cells assessed as inhibition of NAADP-mediated Ca2+ increase at 125 uM by patch clamp method; type: functional
Procedure, shortened: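 Mouse pancreatic beta cells voltage-clamped with a patch pipette; NAADP delivered through the pipette (50 nM in text, 100 nM in legend). Compound pre-incubated in the bathing solution. Ca2+ increases read as Ca2+-dependent current traces, compared with and without compound in the bath.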

[10] = (§3) Inhibition of glucose-induced Ca2+ increase in CD1 mouse pancreatic islets preincubated for 30 mins before glucose challenge; type: functional, cell-based; settings: CD1, Pancreatic islet
Procedure, shortened: (§4)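 Acutely isolated mouse islets loaded with fura-PE3 AM and held in 3 mM glucose. Compound pre-incubated 30 min, then 15 mM glucose added. First peak, oscillation amplitude and plateau measured; concentration-inhibition curve gives IC50.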

[11] = tested on: Pancreatic islet; assay: as §3; type: functional, cell-based; procedure, shortened: as §4
[12] = Displacement of [32P]NAADP from Egg-binding protein in sea urchin egg homogenate at 6 uM after 10 mins; type: tissue-based, Lytechinus pictus; procedure, shortened: as §2
[13] = species on record: Mus musculus; assay: Inhibition of L-type calcium channel in CD1 mouse pancreatic islets at 100 uM in presence of glucose diazoxide and KCl
Procedure, shortened: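 Mouse islets in glucose (10 mM) and diazoxide (100 μM), depolarized with KCl (45 mM) with or without compound (100 μM). Ca2+ transient monitored with fura-PE3.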

[14] = species on record: Mus musculus; assay: Binding affinity to NAADP receptor in CD1 mouse pancreatic beta cells assessed as fluorescent labeling of receptor at 60 nM after 30 mins by confocal microscopy
Procedure, shortened: (§5)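 Mouse pancreatic beta cells imaged by confocal microscopy, compound excited at 355 nm with emission 415±30 nm. LysoTracker Red (50 nM, 20-40 min; excitation 568 nm, emission >590 nm) used as comparison. Pretreatment with bafilomycin A1 (3 μM, 15 min) or NAADP-acetoxymethyl ester (60 nM, 30 min).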

[15] = tested on: Pancreatic islet; assay: Inhibition of glucose induced mitochondrial metabolism in CD1 mouse pancreatic islets assessed as NADH and NADPH levels by fluorescence method; type: functional, cell-based
Procedure, shortened: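 Mouse islets pre-incubated 60 min at 37°C in 3 mM glucose. NAD(P)H fluorescence (360 nm excitation, >470 nm emission) expressed as percent of basal values within the same islet.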

[16] = tested on: Lytechinus pictus; assay: Inhibition of IP3-induced Ca2+ release in sea urchin Egg homogenate at 100 uM using Fluo-3 staining based fluorimetric assay relative to control; values are per cent of control
[17] = species on record: Mus musculus; assay: Binding affinity to NAADP receptor in CD1 mouse pancreatic beta cells assessed as fluorescent labeling of receptor at 60 nM after 30 mins in presence of V-type proton pump inhibitor bafilomycin A1 by confocal microscopy; procedure, shortened: as §5

O=C(COC(=O)c1cccc(Oc2ccccc2)c1)COC(=O)c1cccc(Oc2ccccc2)c1
inhibition [1]: inactive

CS(=O)(=O)N(Cc1ccccc1)c1ccc(C(=O)N/N=C/c2cccc(Oc3ccccc3)c2)cc1
inhibition [1]: inactive

COc1cc2c(cc1OC)-c1cc(NCCN3CCN(C(=O)c4ccc(F)cc4)CC3)nc(=O)n1CC2
inhibition [1]: inactive

CCn1c2ccccc2c2cc(NC(=O)CN3CCN(S(=O)(=O)c4ccc(OC)cc4)CC3)ccc21
inhibition [1]: inactive

CN1C(=O)/C(=C/c2ccccc2Cl)Sc2ccc(C(=O)N3CCN(Cc4ccc5c(c4)OCO5)CC3)cc21
inhibition [1]: inactive

Cc1ccc(-c2cc(C(=O)NCC(C)(C)CNC(=O)c3cc(-c4ccc(C)o4)nc4ccccc34)c3ccccc3n2)o1
inhibition [1]: inactive

CCN1C(=O)c2ccccc2[C@H]1Nc1ccc(C(=O)N2CCN(C/C=C/c3ccccc3)CC2)cc1
inhibition [1]: inactive

CCC(=O)N1N=C(c2ccc(C3=NN(C(=O)CC)[C@H](c4cccc(OC)c4OC)C3)cc2)C[C@H]1c1cccc(OC)c1OC
inhibition [1]: Insoluble

COc1ccccc1N(C)S(=O)(=O)c1ccc(C(=O)Nc2ccc(N(c3ccccc3)C(C)C)cc2)cc1
inhibition [1]: Active

O=C(COc1ccccc1-c1ccccc1)N1CCN(S(=O)(=O)c2ccc3c(c2)OCCO3)CC1
inhibition [1]: inactive

COc1ccc2[nH]c(C(=O)O)c(CCNC(=O)CO/N=C3/C=C[C@@]4(C)C(=C3)CC[C@@H]3[C@H]4CC[C@]4(C)[C@H]3CC[C@]4(C)O)c2c1
inhibition [1]: Toxic

CCn1c2ccccc2c2cc(NC(=O)CN3CCN(S(=O)(=O)c4cc(Cl)ccc4Cl)CC3)ccc21
inhibition [1]: inactive

NC(=O)c1c(NC(=O)CN2CCN(S(=O)(=O)c3ccc4c(c3)OCCO4)CC2)sc2c1CCCC2
inhibition [1]: inactive

C=C1NN(c2nc(-c3cccc([N+](=O)[O-])c3)cs2)C(=O)/C1=N/Nc1ccc(Cl)cc1C(=O)c1ccccc1
inhibition [1]: Insoluble

COc1ccc([C@@H]2N[C@H](C(=O)O)Cc3c2[nH]c2ccccc32)cc1CN1CCN(c2ccccc2F)CC1
IC50 [2]: 0.8 µM | IC50 [3]: 15 µM

CC(C)N(CCCNC(=O)c1ccc2c(c1)N(Cc1c(F)cccc1Cl)C(=O)CS2)Cc1ccccc1
inhibition [1]: Active

C[C@@H]1CCc2c(sc(NC(=O)CN3CCN(S(=O)(=O)c4ccc5c(c4)OCCO5)CC3)c2C#N)C1
inhibition [1]: inactive

COc1ccc(C(=O)OCC(=O)c2ccc3c(c2)-c2ccccc2C3)cc1S(=O)(=O)N1CCCc2ccccc21
inhibition [1]: Active

CN1C(=O)/C(=C/c2ccccc2F)Sc2ccc(C(=O)N3CCN(Cc4ccc5c(c4)OCO5)CC3)cc21
inhibition [1]: inactive

CCN(CC)CCOC(=O)c1ccc(NC(=O)c2cc(-c3cccc4ccccc34)nc3ccccc23)cc1
inhibition [1]: inactive

Cc1ccc(-n2c(SCC(=O)N/N=C\c3cccc(Oc4ccccc4)c3)nnc2-c2ccc(Cl)cc2)cc1
inhibition [1]: inactive

CC(C)(c1ccccc1)c1ccc(OC[C@@H](O)CN[C@H](Cc2ccccc2)c2nc(-c3ccccc3)no2)cc1
inhibition [1]: inactive

FC(F)(F)c1cccc(N2CCN(Cn3nc(COc4ccccc4)n(-c4ccccc4)c3=S)CC2)c1
inhibition [1]: Toxic

COc1ccc(C2N[C@H](C(=O)O)Cc3c2[nH]c2ccccc32)cc1CN1CCN(c2ccccc2F)CC1 (some centres not stated)
IC50 [2]: 2 µM | inhibition [4]: Active | inhibition [5]: Active | level, % of control [6]: 101% | residual activity [7]: 5.4% | inhibition [8]: Active | inhibition [9]: Active | IC50 [10]: 3 µM | inhibition [11]: Dose-dependent effect | Ki [12]: 6 µM | inhibition [13]: inactive | Activity [14]: Active | inhibition [15]: inactive | level, % of control [16]: 87% | Activity [17]: Active

COc1ccc([C@H]2N[C@H](C(=O)O)Cc3c2[nH]c2ccccc32)cc1CN1CCN(c2ccccc2F)CC1
IC50 [2]: 0.006 µM | IC50 [3]: 0.0004 µM

COc1ccc(S(=O)(=O)N2CCN([C@H](C)C(=O)Nc3ccccc3-c3ccccc3)CC2)cc1
inhibition [1]: inactive
